Legend:
[1] = Pharmacokinetics after single and multiple doses, part 1; type: in vivo, human; conditions: for AUC(0-t): AUC0–24, young; for Tmax: median and range (minimum, maximum)
Summary of the method: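 Randomised 3:1 double-blind placebo-controlled groups (9 active, 3 placebo) of healthy young or elderly subjects took 5- or 25-mg tablets. Dosing was a single dose on day 1, QD or BID for 10 days from day 4, and a single dose on day 14. Fasted on days 1 and 14. Blood was sampled through day 23 and urine after first and last doses (QD only). Plasma/urine LC-MS/MS used a seven-point calibration. Geometric mean (%CV) values were reported.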

[2] = Pharmacokinetics of 25-mg single morning or evening dose, part 2; type: in vivo, human
Summary of the method: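 Open-label two-period crossover in 12 healthy young subjects. Each took single fasted 25-mg doses, morning and evening, separated by a washout of at least 11 days. Blood was sampled pre-dose to 96 h and measured by LC-MS/MS. AUC0–tz, AUC0–∞ and Cmax were given as adjusted gMeans with evening/morning ratio and 90% CI. tmax was given as median (range).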

[3] = Effect of food intake; type: in vivo, human; conditions: 25 mg; for Cmax: human, plasma, oral, Cmax at steady state, gMean
Summary of the method: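 Healthy young (25 mg, group 2) and elderly (25 mg, group 5) subjects were dosed once daily with tablets. On day 12, group 2 dosed light-fed (standardised ~500 kcal breakfast 30 min pre-dose) and group 5 dosed light-fasted (no food ≥10 h before until 1 h after). Day 12 plasma profiles were compared with day 14 fasted profiles (no food ≥10 h before until 3.5 h after) as gMean ratios.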

[4] = system: CYP3A4; conditions: cited from earlier work
[5] = young, 10 mg QD, multiple dose, gMean (%CV)
[6] = young, 10 mg QD, single dose, gMean (%CV)
[7] = young, 25 mg QD, multiple dose, gMean (%CV)
[8] = young, 25 mg QD, single dose, gMean (%CV)
[9] = young, 50 mg QD, multiple dose, gMean (%CV)
[10] = young, 50 mg QD, single dose, gMean (%CV)
[11] = young, 75 mg BID, single dose, gMean (%CV)
[12] = young, 75 mg QD, multiple dose, gMean (%CV)
[13] = young, 75 mg QD, single dose, gMean (%CV)
[14] = young subjects, standardised light breakfast

C[C@@H](Oc1ccc(S(C)(=O)=O)cc1C(=O)N1C[C@@H]2C[C@]2(c2cc(C(F)(F)F)on2)C1)C(F)(F)F [BI 425809]
AUC(0-t) ([1]; human, plasma, oral, 75 mg, 75 mg BID, single dose, fed, gMean (%CV)): 12 µM·h | AUC(0-t) ([1]; human, plasma, oral, 75 mg, 75 mg QD, single dose, fasted, gMean (%CV)): 7.17 µM·h | AUC ([1]; human, plasma, oral, 75 mg, AUCτ,ss, young, 75 mg QD, multiple dose, gMean (%CV)): 16.5 µM·h | Cmax ([1]; human, plasma, oral, 75 mg, Cmax, young, 75 mg BID, single dose, fed, gMean (%CV)): 884 nM | Cmax ([1]; human, plasma, oral, 75 mg, Cmax, young, 75 mg QD, single dose, fasted, gMean (%CV)): 451 nM | Cmax ([1]; human, plasma, oral, 75 mg, Cmax,ss, young, 75 mg QD, multiple dose, gMean (%CV)): 1020 nM | Tmax ([1]; human, plasma, oral, 75 mg, tmax, young, 75 mg BID, single dose): 4.02 h | Tmax ([1]; human, plasma, oral, 75 mg, tmax,ss, young, 75 mg BID, multiple dose, tmax,22 given): 3.5 h | Tmax ([1]; human, plasma, oral, 75 mg, tmax,ss, young, 75 mg QD, multiple dose): 4.5 h | exposure multiple (AUC0–24 and Cmax), 75-mg BID dose group vs 25-mg dose group ([1]; in vivo): 3.2 fold | increase in AUCτ,ss, 75 mg BID vs. 75 mg QD ([1]; multiple dosing): 14% | increase in Cmax,ss, 75 mg BID vs. 75 mg QD ([1]; multiple dosing): 90% | Cmax ([1]; read-out: Cmax,ss, young, 10 mg QD, multiple dose, gMean (%CV)): 221 nM | AUCτ,ss,norm [1, 5]: 387 (22.2) nmol·h/L/mg | Cmax,ss,norm [1, 5]: 22.1 (19.5) nmol/L/mg | AUC0–24,norm [1, 6]: 141 (20.1) nmol·h/L/mg | Cmax,norm [1, 6]: 10.9 (19.0) nmol/L/mg | AUCτ,ss,norm [1, 7]: 425 (31.7) nmol·h/L/mg | Cmax,ss,norm [1, 7]: 23.3 (27.6) nmol/L/mg | AUC0–24,norm [1, 8]: 149 (18.2) nmol·h/L/mg | Cmax,norm [1, 8]: 11.1 (19.7) nmol/L/mg | AUCτ,ss,norm [1, 9]: 285 (29.4) nmol·h/L/mg | Cmax,ss,norm [1, 9]: 16.0 (26.3) nmol/L/mg | AUC0–24,norm [1, 10]: 120 (24.4) nmol·h/L/mg | Cmax,norm [1, 10]: 7.95 (28.7) nmol/L/mg | AUCτ,ss,norm ([1]; young, 75 mg BID, multiple dose, AUCτ,22,norm given, gMean (%CV)): 251 (20.2) nmol·h/L/mg | Cmax,ss,norm ([1]; young, 75 mg BID, multiple dose, Cmax,22,norm given, gMean (%CV)): 25.8 (17.2) nmol/L/mg | AUC0–24,norm [1, 11]: 160 (13.7) nmol·h/L/mg | Cmax,norm [1, 11]: 11.8 (8.72) nmol/L/mg | AUCτ,ss,norm [1, 12]: 220 (29.6) nmol·h/L/mg | Cmax,ss,norm [1, 12]: 13.6 (23.1) nmol/L/mg | AUC0–24,norm [1, 13]: 95.6 (17.9) nmol·h/L/mg | Cmax,norm [1, 13]: 6.01 (17.9) nmol/L/mg | AUC0–tz, adjusted gMean ratio evening/morning (90% CI) ([2]; 25 mg single dose): 120 (107–135) % | AUC0–∞, adjusted gMean ratio evening/morning (90% CI) ([2]; 25 mg single dose): 118 (104–134) % | Cmax, adjusted gMean ratio evening/morning (90% CI) ([2]; 25 mg single dose): 115 (98.1–136) % | higher gMean Cmax, evening compared with morning administration ([2]; 25 mg single dose, 90% CI 98.1–136): 15% | higher AUC0–tz, evening compared with morning administration ([2]; 25 mg single dose, 90% CI 107–135): 20% | AUC0–tz, adjusted gMean ([2]; 25 mg single evening dose, fasted): 8.41 µM·h | higher exposure, evening compared with morning ([2]; 25-mg tablet): 15–20% | AUC(0-t) ([2]; human, plasma, oral, 25 mg): 7 µM·h | Tmax ([2]; human, plasma, oral, 25 mg): 4.5 h | AUC(0-inf) ([2]; human, plasma, oral, 25 mg, AUC0–∞, adjusted gMean, 25 mg single morning dose, fasted): 8.77 µM·h | Cmax ([2]; human, plasma, oral, 25 mg, Cmax, adjusted gMean, 25 mg single morning dose, fasted): 241 nM | gMean ratio (light fed:light fasted) steady-state AUC [3]: 105.2% | gMean ratio (light fed:light fasted) steady-state Cmax [3]: 106.8% | gMean ratio (light fasted:fasted) steady-state AUC ([3]; elderly subjects): 104.5% | gMean ratio (light fasted:fasted) steady-state Cmax ([3]; elderly subjects): 108.3% | gMean ratio (light fed:fasted) steady-state AUC ([3]; young subjects): 114.0% | gMean ratio (light fed:fasted) steady-state Cmax ([3]; young subjects): 123.2% | increase in steady-state AUC, light fed compared with fasted [3, 14]: 14% | increase in steady-state Cmax, light fed compared with fasted [3, 14]: 23% | Cmax ([3]; healthy elderly subjects, fasted): 611 nM | Cmax ([3]; healthy elderly subjects, light fasted): 662 nM | Cmax ([3]; healthy young subjects, fasted): 574 nM | Cmax ([3]; healthy young subjects, fed (light fed)): 707 nM | role of CYP3A4 in metabolic pathway ([4]; drug–drug interaction study confirming in-vitro data): major component of the BI 425809 metabolic pathway | CYP3A4 induction ([4]; in-vitro and clinical studies): has the potential to induce CYP3A4 activity | metabolising enzyme ([4]; in-vitro and clinical studies): primarily metabolised by CYP3A4
